Experimental data as given in ChEMBL document CHEMBL1144182, “Antimicrobial and cytotoxic arylazoenamines. Part III: antiviral activity of selected classes of arylazoenamines” (Bioorg Med Chem, 2008).
The source made the active and inactive calls. No rule for the calls is given here.

Assays:
[1] = Cytotoxicity against mock-infected BHK cells assessed as reduction in cell viability after 96 hrs by MTT assay; assay type: cell-based, Mesocricetus auratus; conditions: hamster
Summary of the method: (§1)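 Cytotoxicity run in parallel with the antiviral assays. MDBK seeded at 6 × 10^5 and BHK at 1 × 10^6 cells/mL in maintenance medium with or without serial compound dilutions. Incubated 48–96 h at 37 °C, 5% CO2, then viability read by MTT. CC50 is the concentration reducing mock-infected cell viability by 50%.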

[2] = Cytotoxicity against mock-infected african green monkey Vero76 cells assessed as reduction in cell viability after 96 hrs by MTT assay; assay type: cell-based, Vero; conditions: chlorocebus sabaeus
[3] = Cytotoxicity against mock-infected human MT4 cells assessed as reduction in cell viability after 96 hrs by MTT assay; assay type: cell-based
Summary of the method: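 Exponentially growing MT-4 cells seeded at 1 × 10^5 cells/mL in RPMI-1640 with 10% FCS, penicillin and streptomycin, with or without serial compound dilutions. Incubated at 37 °C, 5% CO2; viability read by MTT after 96 h. CC50 is the concentration reducing mock-infected cell viability by 50%.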

[4] = Cytotoxicity against mock-infected MDBK cells assessed as reduction in cell viability after 96 hrs by MTT assay; assay type: cell-based, Bos taurus; conditions: cattle; summary of the method: as §1
[5] = tested on: Respiratory syncytial virus; test: Antiviral activity against RSV infected in Vero76 cells assessed as reduction in virus plaque formation after 4 days by MTT assay; assay type: functional, organism-based; conditions: human respiratory syncytial virus, Vero 76, 96 h
Coxsackievirus B2 = test: Antiviral activity against CVB2 infected in Vero76 cells assessed as reduction in virus plaque formation after 4 days by MTT assay; assay type: functional, organism-based; conditions: Enterovirus B, Vero 76, 96 h
Poliovirus 1 = test: Antiviral activity against Sb1 virus infected in Vero76 cells assessed as reduction in virus plaque formation after 4 days by MTT assay; assay type: functional, organism-based; conditions: Enterovirus C, Sabin, Vero 76, 96 h
Vaccinia virus = test: Antiviral activity against VV infected in Vero76 cells assessed as reduction in virus plaque formation after 4 days by MTT assay; assay type: functional, organism-based; conditions: Orthopoxvirus vaccinia; Vero 76
[6] = tested on: Bovine viral diarrhea virus 1; test: Antiviral activity against BVDV infected in MDBK cells assessed as protection against virus-induced cytopathogenicity after 4 days by MTT assay; assay type: functional, organism-based; conditions: Bovine viral diarrhea virus isolates and strains, 96 h
Summary of the method: (§2)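 MDBK (BVDV) or BHK-21 (YFV) cells were seeded at 3 × 10^4 or 5 × 10^4 cells/well respectively and grown overnight to confluent monolayers at 37 °C in 5% CO2. Monolayers were infected at m.o.i. 0.01 in serum-free medium. After 1 h, MEM Earle's with 1% FCS was added, with or without serial compound dilutions. After 3–4 days at 37 °C, viability was read by MTT. EC50 was taken as 50% protection from virus-induced cytopathogenicity.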

Yellow fever virus = test: Antiviral activity against YFV infected in BHK21 cells assessed as protection against virus-induced cytopathogenicity after 4 days by MTT assay; assay type: functional, organism-based; conditions: BHK-21, 96 h; summary of the method: as §2
[7] = tested on: Vesicular stomatitis virus; test: Antiviral activity against VSV infected in Vero76 cells assessed as reduction in virus plaque formation after 4 days by MTT assay; assay type: functional, organism-based; conditions: Vero 76
[8] = tested on: Human immunodeficiency virus 1; test: Antiviral activity against HIV1 infected in MT4 cells assessed as virus-induced cytopathogenicity after 4 days; assay type: functional, organism-based

Structure (SMILES) | CC50 at 96 h [1] | CC50 at 96 h [2] | CC50 at 96 h [3] | CC50 at 96 h [4] | EC50 [5] | EC50 (Coxsackievirus B2) | EC50 (Poliovirus 1) | Activity (Vaccinia virus) | EC50 [6] | EC50 (Yellow fever virus) | Activity [7] | Activity [8]
CN1C=C(/N=N/c2ccccc2Cl)CCC1 | > 100 µM | > 100 µM | > 100 µM | > 100 µM | > 100 µM | > 100 µM | 8 µM | inactive | 100 µM | > 100 µM | inactive | inactive
COc1ccc(N2CCN(/C=C/N=N/c3ccccc3)CC2)cc1 | 46 µM | 38 µM | 29 µM | 19 µM | 6 µM | 5 µM | > 38 µM | inactive | > 19 µM | > 46 µM | inactive | inactive
O=[N+]([O-])c1cccc(/N=N\C2=C3CCCCN3CCC2)c1 | 87 µM | 90 µM | 37 µM | > 100 µM | > 90 µM | 71 µM | 20 µM | inactive | 100 µM | > 87 µM | inactive | inactive
CN1C=C(/N=N/c2cccc3ccccc23)CCC1 | > 100 µM | ≥ 100 µM | > 100 µM | > 100 µM | > 100 µM | 76 µM | > 100 µM | inactive | 5 µM | > 100 µM | inactive | inactive
C(=C\N1CCN(c2ccccn2)CC1)/N=N/c1ccccc1 | 75 µM | 22 µM | 19 µM | ≥ 100 µM | 7 µM | 6 µM | > 22 µM | inactive | > 100 µM | > 75 µM | inactive | inactive
Clc1ccc(/N=N/C=C2\CCCN2Cc2ccccc2)cc1 | 20 µM | 70 µM | 17 µM | 18 µM | > 70 µM | 23 µM | > 70 µM | inactive | > 18 µM | > 20 µM | inactive | inactive
CN1CCC/C1=C\N=N\c1ccc(Br)c(C(F)(F)F)c1 | > 100 µM | ≥ 100 µM | 24 µM | > 100 µM | > 100 µM | 100 µM | 60 µM | inactive | 46 µM | > 100 µM | inactive | inactive
O=[N+]([O-])c1ccc(/N=N\C2=C3CCCCN3CCC2)cc1 | > 100 µM | 100 µM | 91 µM | > 100 µM | > 100 µM | 26 µM | > 100 µM | inactive | 86 µM | ≥ 100 µM | inactive | inactive
CN1CCC/C1=C\N=N\c1ccccc1 | > 100 µM | 82 µM | > 100 µM | > 100 µM | 20 µM | 19 µM | > 82 µM | inactive | 10 µM | > 100 µM | inactive | inactive
Cc1ccc(/N=N/C=C2\CCCN2C)cc1 | > 100 µM | > 100 µM | > 100 µM | > 100 µM | > 100 µM | 60 µM | > 100 µM | inactive | 20 µM | > 100 µM | inactive | inactive
Fc1ccc(/N=N\C2=C3CCCCN3CCC2)cc1C(F)(F)F | 60 µM | > 100 µM | 3 µM | > 100 µM | > 100 µM | 45 µM | > 100 µM | inactive | > 100 µM | > 60 µM | inactive | inactive
FC(F)(F)c1cccc(/N=N\C2=C3CCCCN3CCC2)c1 | 40 µM | > 100 µM | 4 µM | 8 µM | > 100 µM | 21 µM | > 100 µM | inactive | > 8 µM | > 40 µM | inactive | inactive
CN1CCC/C1=C\N=N\c1cccc(C(F)(F)F)c1 | 50 µM | > 100 µM | 49 µM | 90 µM | > 100 µM | > 100 µM | > 100 µM | inactive | 21 µM | > 50 µM | inactive | inactive
Brc1ccc(/N=N\C2=C3CCCCN3CCC2)cc1 | 62 µM | 92 µM | 27 µM | 59 µM | > 92 µM | 10 µM | > 92 µM | inactive | > 59 µM | ≥ 62 µM | inactive | inactive
CC(=O)c1ccc(N2CCN(/C=C/N=N/c3ccccc3)CC2)cc1 | 49 µM | 11 µM | 21 µM | 8 µM | 0.9 µM | > 11 µM | > 11 µM | inactive | > 8 µM | > 49 µM | inactive | inactive
Brc1cccc(/N=N\C2=C3CCCCN3CCC2)c1 | 49 µM | > 100 µM | 9 µM | 10 µM | > 100 µM | 18 µM | > 100 µM | inactive | > 10 µM | > 49 µM | inactive | inactive
C(/N=N/c1ccccc1)=C1/CCCN1Cc1ccccc1 | 31 µM | 87 µM | 22 µM | 74 µM | 30 µM | 16 µM | > 87 µM | inactive | > 74 µM | > 31 µM | inactive | inactive
Cc1ccc(/N=N/C=C2\CCCN2Cc2ccccc2)cc1 | 25 µM | 50 µM | 10 µM | 22 µM | > 50 µM | 8 µM | > 50 µM | inactive | > 22 µM | > 25 µM | inactive | inactive
CN1CCC/C1=C\N=N\c1c(F)c(F)c(F)c(F)c1F | > 100 µM | > 100 µM | 8 µM | > 100 µM | 75 µM | > 100 µM | > 100 µM | inactive | > 100 µM | > 100 µM | inactive | inactive
